Screens deposited in PubChem by Broad Institute.
T cruzi growth-1: T. cruzi proliferation inhibition; inhibition, % at 8.34 µM; T. cruzi beta-gal in NIH3T3, GalScreen luminescence, 90 h; actives 5.9% (n = 77,000);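 active = mean inhibition above about 93%, with at least 55% of replicates each passing it, limit read from the data, passing the limit was not always enough; inconclusive = only one of those two conditions holds; inactive = neither condition holds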
GASC1 inh: blocks human GASC-1 (KDM4C) demethylase activity; Q9H3R0; GST-KDM4C 2-372, H3K9me3 peptide, LANCE TR-FRET; inhibition, % at 12.5 µM; actives 0.15% (n = 96,000);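 active = mean replicate inhibition above about 25%, with at least 55% of replicates also reaching it, limit read from the data, passing the limit was not always enough; inconclusive = only one of those two conditions met; inactive = neither condition met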
Target sequence (Q9H3R0 2-372 limits assumed): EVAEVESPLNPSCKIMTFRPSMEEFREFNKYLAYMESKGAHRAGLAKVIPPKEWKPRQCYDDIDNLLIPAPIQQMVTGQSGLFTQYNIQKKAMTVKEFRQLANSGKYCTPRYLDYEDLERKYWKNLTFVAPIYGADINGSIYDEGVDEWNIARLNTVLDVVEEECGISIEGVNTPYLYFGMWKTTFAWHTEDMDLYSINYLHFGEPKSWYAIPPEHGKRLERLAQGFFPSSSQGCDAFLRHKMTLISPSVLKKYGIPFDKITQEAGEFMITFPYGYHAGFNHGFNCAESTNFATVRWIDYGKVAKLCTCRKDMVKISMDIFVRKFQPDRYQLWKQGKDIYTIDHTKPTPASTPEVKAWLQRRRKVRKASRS
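Material: GST-tagged GASC-1 (JMJD2C) catalytic fragment, aa 2-372. Input: enzyme final amount 10 nM. Medium: HEPES buffer, pH 7.5, plus ascorbate. Reagent: H3K9me3 peptide substrate, Fe(II), 2-oxoglutarate. Doses: single dose. Times: reaction 30 min RT, detection step 1 h RT. Measured by: LANCE TR-FRET. Evaluation: Fall in 671/618 emission ratio as inhibition.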
IDH1 mut inh: inhibitors of human IDH1 R132H | IDH1 R132H reductase, diaphorase/resazurin fluorescence, 60 min | inhibition, % at 10 µM | actives 0.18% (n = 70,000); in the data active = inhibition above about 34%; inconclusive = no clear call, values can overlap the other calls; inactive = below about 11%;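 also: 0% = DMSO and 100% = no enzyme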
Target sequence (O75874 whole entry R132H): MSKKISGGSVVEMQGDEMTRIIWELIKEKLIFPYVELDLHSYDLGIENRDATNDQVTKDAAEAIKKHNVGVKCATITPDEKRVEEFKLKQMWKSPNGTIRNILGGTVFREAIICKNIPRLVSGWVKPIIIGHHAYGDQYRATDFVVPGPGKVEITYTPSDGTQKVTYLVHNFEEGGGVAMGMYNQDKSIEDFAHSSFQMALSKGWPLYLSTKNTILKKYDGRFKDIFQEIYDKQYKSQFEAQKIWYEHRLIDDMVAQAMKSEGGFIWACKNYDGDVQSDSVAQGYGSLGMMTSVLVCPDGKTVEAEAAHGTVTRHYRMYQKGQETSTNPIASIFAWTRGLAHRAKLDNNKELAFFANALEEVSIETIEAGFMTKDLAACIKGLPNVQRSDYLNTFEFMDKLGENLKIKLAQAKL
T cruzi growth-2: inhibitors of T. cruzi proliferation; T. cruzi beta-gal in NIH3T3, GalScreen luminescence, 90 h; actives 72% (n = 5,600); inhibition, % at 8.35 µM; AID 651739; shares compounds with T cruzi growth-1;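 active = mean replicate inhibition above about 95% and at least 55% of replicates individually reaching it, limit read from the data; inconclusive = only one of the two criteria is met; inactive = neither criterion is met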
T cruzi growth-3: inhibitors of T. cruzi proliferation; actives 21% (n = 5,600); inhibition, % at 2.09 µM; shares compounds with T cruzi growth-1; T. cruzi beta-gal in NIH3T3, GalScreen luminescence, 90 h;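 active = mean inhibition above about 95%, with at least 55% of replicates also reaching it, limit read from the data; inconclusive = meets just one of the two conditions; inactive = meets neither condition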;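 also: plate controls were neutral control median for no effect and positive control median for full effect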
3T3 cytotox: kills mouse NIH/3T3 fibroblasts; cytotoxicity (signal decrease), % at 8.35 µM; actives 14% (n = 5,600); NIH/3T3 viability, CellTiter-Glo ATP luminescence, 90 h; AID 651742; shares compounds with T cruzi growth-1;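 active = mean signal decrease across replicates above about 35% based on untreated-well scatter, with enough replicates individually passing, limit read from the data; inconclusive = no rule stated though some were filed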;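 also: 0% = median of neutral control wells and 100% = median of positive control wells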
3T3 cytotox 2: kills mouse NIH/3T3 fibroblasts. shares compounds with T cruzi growth-1. NIH/3T3 viability, CellTiter-Glo ATP luminescence, 90 h. inhibition, % at 24.9 µM. actives 56% (n = 5,600);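 active = mean loss of cell viability signal at or above a set limit, and enough replicates individually reaching it; inconclusive = meets only the mean limit or only the replicate share; inactive = meets neither condition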;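 also: 0% = median of neutral control wells and 100% = median of positive control wells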
Starred values were filed as active, the others as inactive; ? = inconclusive; . = no result given. Many of the other results were omitted from the sample, so hits are more common in it than they were.

SMILES	T cruzi growth-1	GASC1 inh	IDH1 mut inh	T cruzi growth-2	T cruzi growth-3	3T3 cytotox	3T3 cytotox 2
N#C[C@H]1[C@@H](c2ccc(C#CC3CCCC3)cc2)[C@H](CO)N1C(=O)c1cccc(F)c1	.	-1.1	.	.	.	.	.
C[C@@H]1CCCCO[C@@H](CN(C)C)[C@@H](C)CN([C@@H](C)CO)C(=O)c2cc(N(C)C)ccc2O1	-48.2	1.4	2.8	.	.	.	.
CO[C@@H]1CN(C)C(=O)c2cc(NC(=O)c3ccccc3)ccc2OC[C@H](C)N(C(C)=O)C[C@H]1C	32.1	-0.3	0.0	.	.	.	.
C[C@H]1CN([C@@H](C)CO)S(=O)(=O)c2ccc(C#Cc3ccccn3)cc2O[C@H]1CN(C)CC1CC1	20.4	-1.2	-0.1	.	.	.	.
C[C@@H]1CCCCO[C@@H](CN(C)S(=O)(=O)c2ccc(Cl)cc2)[C@H](C)CN([C@H](C)CO)C(=O)c2cc(NS(=O)(=O)c3ccc(Cl)cc3)ccc2O1	62.1	0.1	.	.	.	.	.
CC(C)(C)[S@@](=O)N1Cc2cc(C(=O)NCCN3CCCC3)nc(-c3cccc(-c4ccc(C#N)cc4)c3)c2[C@H]1CCO	32.6	5.0	0.0	.	.	.	.
C[C@H](O)C#Cc1ccc2c(c1)O[C@@H](CN(C)Cc1ccc(-c3ccccc3)cc1)[C@H](C)CN([C@H](C)CO)S2(=O)=O	60.0	-0.4	0.2	.	.	.	.
COc1ccc(C#Cc2ccc3c(c2)O[C@@H](CN(C)C(=O)c2ccccn2)[C@H](C)CN([C@@H](C)CO)S3(=O)=O)cc1	.	-8.7	-0.8	.	.	.	.
C[C@H](CO)N1C[C@H](C)[C@H](CN(C)Cc2ccccc2)Oc2cc(C#CC(C)(C)O)ccc2S1(=O)=O	59.5	.	-4.5	.	.	.	.
C[C@@H]1CN([C@H](C)CO)C(=O)c2cc(C#Cc3cccc(F)c3)cnc2O[C@@H]1CN(C)C(=O)c1ccccc1F	86.2	-0.3	-0.6	.	.	.	.
CNC[C@H]1Oc2cc(C#Cc3ccccc3OC)ccc2S(=O)(=O)N([C@@H](C)CO)C[C@@H]1C	102.6*	-2.8	-4.8	106.2*	67.6	?	104.4*
C[C@H](CO)N1C[C@H](C)[C@@H](CN(C)C(=O)Nc2ccc(F)cc2)OCCCC[C@H](C)Oc2ccc(NC(=O)NC3CCCCC3)cc2C1=O	?	0.7	-0.5	108.9*	68.1	18.1	-27.0
C[C@H]1CN([C@@H](C)CO)C(=O)c2cc(C#CCN(C)C)cnc2O[C@@H]1CN(C)Cc1ccccc1F	52.3	7.5	0.0	.	.	.	.
N#C[C@@H]1[C@@H](c2ccc(C#Cc3cccc(F)c3)cc2)[C@H](CO)N1C(=O)C1CC1	93.0	-4.7	.	.	.	.	.
CC(C)NC(=O)N(C)C[C@H]1OCCCC[C@H](C)Oc2ccc(NC(=O)Nc3ccccc3)cc2C(=O)N([C@H](C)CO)C[C@@H]1C	33.9	-1.1	0.5	.	.	.	.
C[C@@H]1CCCCO[C@@H](CN(C)Cc2ccc(Cl)c(Cl)c2)[C@H](C)CN([C@H](C)CO)C(=O)c2cc(NS(=O)(=O)c3cccs3)ccc2O1	?	-0.9	.	109.1*	113.3*	-30.0	106.6*
CCC(=O)Nc1ccc2c(c1)C(=O)N(C)[C@H]1CC[C@H](CC(=O)NCc3ccccc3Cl)O[C@H]1CO2	16.3	0.8	.	.	.	.	.
C[C@@H]1CCCCO[C@H](CN(C)S(=O)(=O)c2ccc(Cl)cc2)[C@@H](C)CN([C@@H](C)CO)C(=O)c2cc(NC(=O)Nc3ccc4c(c3)OCO4)ccc2O1	102.7*	1.0	.	108.0*	103.7*	-2.2	-4.2
CN1C(=O)c2cc(NC(=O)c3cccc(F)c3)ccc2OC[C@H]2O[C@@H](CC(=O)NCC3CCCCC3)CC[C@H]21	88.1	-1.7	.	.	.	.	.
C[C@@H]1CCCCO[C@H](CN(C)C(=O)C2CCCCC2)[C@@H](C)CN([C@H](C)CO)C(=O)c2cc(NC(=O)Nc3ccc(C(F)(F)F)cc3)ccc2O1	120.4*	1.6	0.8	105.3*	86.9	9.6	?
Cc1ccc(S(=O)(=O)Nc2ccc3c(c2)C(=O)N([C@@H](C)CO)C[C@@H](C)[C@@H](CN(C)C(=O)Nc2ccc4c(c2)OCO4)OCCCC[C@H](C)O3)cc1	.	-0.4	.	.	.	.	.
O=C(CN1CCOCC1)N1CC[C@H]2[C@H](CO)Nc3ccc(-c4ccc(F)cc4)cc3[C@H]21	85.8	-1.4	.	.	.	.	.
C[C@H]1CCCCO[C@H](CN(C)Cc2ccc3c(c2)OCO3)[C@@H](C)CN([C@@H](C)CO)C(=O)c2cc(NS(=O)(=O)c3ccc(Cl)cc3)ccc2O1	?	-0.4	0.1	101.5*	67.8	11.6	104.3*
CCS(=O)(=O)N1CCCCN2[C@H](CO)[C@H](c3ccc(C#Cc4ccccc4OC)cc3)[C@@H]2C1	112.0*	-5.5	.	105.9*	73.8	42.0*	51.2*
COc1ccc(-c2nc(SCC(=O)Nc3c(F)cc(F)cc3Br)n[nH]2)cc1	.	.	0.2	.	.	.	.
SMILES	T cruzi growth-1	GASC1 inh	IDH1 mut inh	T cruzi growth-2	T cruzi growth-3	3T3 cytotox	3T3 cytotox 2
CCC(=O)N1[C@@H](CO)[C@@H](c2ccc(-c3ccccc3)cc2)[C@@H]1CN(CC)C(C)=O	-21.8	-1.1	.	.	.	.	.
COc1ccc(S(=O)(=O)N2CCCCN3[C@H](C2)[C@@H](c2ccc(C#CC(C)C)cc2)[C@@H]3CO)cc1	104.6*	-1.2	.	102.0*	111.7*	22.1	96.9*
C[C@@H]1CCCCO[C@@H](CN(C)Cc2ccc(C(=O)Nc3ccccc3N)cc2)[C@@H](C)CN([C@H](C)CO)C(=O)c2cc(NC(=O)NC3CCCCC3)ccc2O1	.	0.2	-0.1	.	.	.	.
O=S(=O)(c1ccccc1)N1CC[C@H]2[C@H](CO)Nc3ccc(-c4ccccc4F)cc3[C@H]21	101.7*	7.8	.	101.5*	68.7	59.3*	67.3*
O=S(=O)(Cc1ccccc1)N1CCCCN2[C@H](CO)[C@@H](c3ccc(C#Cc4ccccc4)cc3)[C@@H]2C1	92.4	-3.3	.	.	.	.	.
Cc1ccc(S(=O)(=O)Nc2ccc3c(c2)C(=O)N([C@@H](C)CO)C[C@@H](C)[C@@H](CN(C)C(=O)Nc2ccc(C(F)(F)F)cc2)O3)cc1	88.8	-3.8	0.8	.	.	.	.
O=C(Nc1ccccc1)N1C[C@@H]2[C@H](c3ccccc31)[C@@H](CO)N2C(=O)c1ccccn1	-14.0	1.4	.	.	.	.	.
CC(C)C(=O)Nc1ccc2c(c1)C(=O)N(C)[C@@H]1CC[C@H](CC(=O)NCCc3ccccc3)O[C@H]1CO2	-9.6	0.0	.	.	.	.	.
CCc1cnc(N2[C@@H](C#N)[C@H](c3ccc(C#CC(C)C)cc3)[C@@H]2CO)s1	106.9*	-0.8	.	111.6*	51.7	-5.3	-2.4
